In one experiment the target is purified human αIIbβ3 (Homo sapiens, UniProt P05106+P08514). Format: binding. To be noted: for average binding affinity constant (Kb), Kb = kon/koff: two-dimensional affinity calculated from kon and koff, Mn2+-activated αIIbβ3. Summed up: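 Peptides covalently coupled to amine-functionalized latex beads. Purified human αIIbβ3, Mn2+-activated, immobilized for 2 h at 4 °C on glutaraldehyde-activated, polyacrylamide-coated 5-μm silica pedestals. At room temperature, the laser-trapped bead oscillated at 10 Hz (0.8 μm peak-to-peak, 2000 pN/s) against the pedestal for set contact times T. Binding probability versus T was fitted kinetically; αIIbβ3 density ~3000 molecules/μm² gave kon; Kb = 1/Kd = kon/koff.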

Experiment [1] addresses integrin αIIbβ3 headpiece (Homo sapiens) (UniProt P08514). To be noted: cited from earlier work.
In another experiment the test system is αIIbβ3. To be noted: based on a theoretical model; ref 49 (Dutta et al.); cited from earlier work.

The source of these data is article PMC5536102 (Biochemistry, 2017).

Residues, ends and D or L forms follow the SMILES beside them.

Sequence of fibrinogen (P02671 36-866): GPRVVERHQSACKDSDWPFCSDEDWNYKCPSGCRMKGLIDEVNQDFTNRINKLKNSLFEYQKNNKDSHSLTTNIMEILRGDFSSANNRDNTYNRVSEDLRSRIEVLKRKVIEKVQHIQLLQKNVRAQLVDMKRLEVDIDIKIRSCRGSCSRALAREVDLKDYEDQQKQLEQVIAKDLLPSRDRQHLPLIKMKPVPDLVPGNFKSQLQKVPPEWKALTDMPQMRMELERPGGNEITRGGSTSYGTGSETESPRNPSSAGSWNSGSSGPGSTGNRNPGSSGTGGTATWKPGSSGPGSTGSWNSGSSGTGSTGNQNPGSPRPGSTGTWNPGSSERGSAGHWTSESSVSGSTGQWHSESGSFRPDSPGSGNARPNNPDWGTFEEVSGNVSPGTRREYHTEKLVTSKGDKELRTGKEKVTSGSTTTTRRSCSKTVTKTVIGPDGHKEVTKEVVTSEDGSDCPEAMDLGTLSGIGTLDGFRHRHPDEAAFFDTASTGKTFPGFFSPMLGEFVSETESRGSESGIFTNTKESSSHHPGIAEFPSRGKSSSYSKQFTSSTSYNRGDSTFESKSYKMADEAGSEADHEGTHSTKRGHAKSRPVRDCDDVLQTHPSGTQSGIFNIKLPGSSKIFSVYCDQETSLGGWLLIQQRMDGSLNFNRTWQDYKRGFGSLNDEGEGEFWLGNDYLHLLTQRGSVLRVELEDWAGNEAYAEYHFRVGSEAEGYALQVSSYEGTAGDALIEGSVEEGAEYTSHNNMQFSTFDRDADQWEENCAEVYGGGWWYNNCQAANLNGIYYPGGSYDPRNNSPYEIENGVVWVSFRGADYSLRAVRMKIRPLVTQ
Sequence of fibrinogen (P02675 45-491, further chain): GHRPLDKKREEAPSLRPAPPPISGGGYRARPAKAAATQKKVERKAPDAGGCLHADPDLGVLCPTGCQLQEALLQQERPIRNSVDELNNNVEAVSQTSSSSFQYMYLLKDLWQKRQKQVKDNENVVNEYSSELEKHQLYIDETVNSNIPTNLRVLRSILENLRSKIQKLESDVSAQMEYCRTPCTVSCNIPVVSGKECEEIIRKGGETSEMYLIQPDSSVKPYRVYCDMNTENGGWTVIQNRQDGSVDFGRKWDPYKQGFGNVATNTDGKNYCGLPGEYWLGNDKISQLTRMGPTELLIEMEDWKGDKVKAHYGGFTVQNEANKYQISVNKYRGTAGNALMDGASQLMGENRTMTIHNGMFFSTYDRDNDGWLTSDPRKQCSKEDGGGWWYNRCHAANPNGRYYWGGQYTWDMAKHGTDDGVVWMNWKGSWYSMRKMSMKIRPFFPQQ
Sequence of fibrinogen (P02679 27-453, further chain): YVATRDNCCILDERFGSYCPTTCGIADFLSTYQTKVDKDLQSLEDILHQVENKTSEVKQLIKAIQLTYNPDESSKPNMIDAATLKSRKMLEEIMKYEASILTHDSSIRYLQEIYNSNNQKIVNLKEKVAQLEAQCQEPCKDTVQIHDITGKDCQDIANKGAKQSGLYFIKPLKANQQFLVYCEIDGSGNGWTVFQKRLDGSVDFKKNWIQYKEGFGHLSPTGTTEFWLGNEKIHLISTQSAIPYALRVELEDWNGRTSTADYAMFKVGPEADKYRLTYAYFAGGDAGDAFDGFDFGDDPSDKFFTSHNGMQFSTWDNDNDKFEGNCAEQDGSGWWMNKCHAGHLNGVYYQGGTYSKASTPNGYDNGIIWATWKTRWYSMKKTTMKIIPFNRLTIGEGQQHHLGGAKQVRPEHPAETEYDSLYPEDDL

“cyclo[Arg-Gly-Asp-D-Phe-Lys(Cys)] (head to tail) [cRGDFK]”: the “average binding affinity constant (Kb), Kb = kon/koff” value on purified human αIIbβ3 is recorded as “(1.96 ± 0.65) × 10^12 cm^2/mol”.

In general, koff refers to the first-order rate constant of dissociation. As for `CC(C)C[C@H](NC(=O)[C@H](Cc1c[nH]cn1)NC(=O)[C@@H](N)Cc1c[nH]cn1)C(=O)NCC(=O)NCC(=O)N[C@@H](C)C(=O)N[C@@H](CCCCN)C(=O)N[C@@H](CCC(N)=O)C(=O)N[C@@H](C)C(=O)NCC(=O)N[C@@H](CC(=O)O)C(=O)N[C@H](C(=O)O)C(C)C` [γC-12, His-His-Leu-Gly-Gly-Ala-Lys-Gln-Ala-Gly-Asp-Val] (H-HHLGGAKQAGDV-OH), on purified human αIIbβ3 (pH 7.4, read-out: average unbinding rate constant koff), the koff came to 2.05 ± 0.59 s⁻¹. In addition, the “average binding affinity constant (Kb), Kb = kon/koff” value on purified human αIIbβ3 is recorded as “(1.22 ± 0.61) × 10^12 cm^2/mol”. As a reminder, the Kd is the free concentration of one partner at which half of the binding sites on the other are occupied at equilibrium, for simple one-to-one binding. Regarding fibrinogen (from UniProt P02671), the dissociation constant Kd in experiment [1] was 100 nM. For the molecule “cyclo (S,S)-L-lysyl-L-tyrosyl-glycyl-L-cystinyl-L-homoarginyl-glycyl-L-aspartyl-L-trytopanyl-L-prolyl-L-cystine [cHarGD]”, the dissociation energy with αIIbβ3 was 7 to 9 kcal/mol.
